In ChEMBL document CHEMBL1914336, “Use of the hydantoin isostere to produce inhibitors showing selectivity toward the vesicular glutamate transporter versus the obligate exchange transporter system x(c)(-)” (Bioorg Med Chem Lett, 2011) one finds Activity, inhibition and IC50 data, which are given here for 23 compounds.

Molecules are shown by their SMILES.

In general, inhibition refers to the change of the read-out against control, counted positive when it falls. One may read the IC50 as the concentration needed to halve the response being measured.

In assay [1] the target is T1, Cystine/glutamate transporter (Homo sapiens) (UniProt Q9UPY5).
T1 sequence (whole entry): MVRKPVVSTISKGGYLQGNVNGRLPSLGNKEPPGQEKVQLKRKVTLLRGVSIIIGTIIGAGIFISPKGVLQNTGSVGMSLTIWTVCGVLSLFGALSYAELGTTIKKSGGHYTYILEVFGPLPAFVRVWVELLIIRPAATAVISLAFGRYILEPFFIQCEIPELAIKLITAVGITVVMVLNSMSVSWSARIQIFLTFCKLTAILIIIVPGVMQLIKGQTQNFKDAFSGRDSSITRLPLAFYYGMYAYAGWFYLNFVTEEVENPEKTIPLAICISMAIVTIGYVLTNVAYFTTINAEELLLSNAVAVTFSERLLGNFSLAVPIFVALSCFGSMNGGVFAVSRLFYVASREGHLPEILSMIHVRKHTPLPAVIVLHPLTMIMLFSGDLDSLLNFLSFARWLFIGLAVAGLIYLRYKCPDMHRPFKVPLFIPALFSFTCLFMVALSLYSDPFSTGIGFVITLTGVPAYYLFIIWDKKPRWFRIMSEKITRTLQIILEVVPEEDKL
Kind of assay: Inhibition of cystine/glutamate transporter in human SNB19 cells assessed as [3H]glutamate uptake at 500 uM. In kind it is cell-based. The arrangement: scale not given: the % may be the effect or the level left. To be noted: SNB-19. The method, boiled down:
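SNB19 glioma cells were kept under Na-free conditions and system xc−-mediated uptake of 100 μM L-glutamate was measured with inhibitor at 500 μM. Uptake was corrected for non-specific uptake and normalized to protein content.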

The species entered for assay [2] is Rattus norvegicus. Kind of assay: Inhibition of VGLUT in rat synaptic vesicles assessed as glutamate uptake at 5 mM relative to control. The arrangement: scale not given: the % may be the effect or the level left. The method, boiled down: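 Rat brain synaptic vesicles were isolated and VGLUT-mediated uptake of 250 μM L-glutamate was measured with inhibitor at 5 mM. Uptake was corrected for non-specific uptake, normalized to protein content and expressed as % of control.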

In assay [3] the target is Excitatory amino acid transporter 1 (Homo sapiens) (UniProt P43003). Description: Inhibition of EAAT1-mediated D-aspartate transport at 100 uM. The method, boiled down:
(§1)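 Transport by EAAT1, EAAT2 or EAAT3 was measured with 25 μM D-aspartate as substrate and inhibitor present at 100 μM.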

Assay [4] in a line: Inhibition of VGLUT in rat synaptic vesicles assessed as inhibition of glutamate uptake. Put shortly:
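Dose–response for VGLUT inhibition in synaptic vesicles isolated from rat brain, using 250 μM L-glutamate as substrate. Uptake was corrected for non-specific uptake and normalized to protein; IC50 was taken from the dose curve.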

Assay [5] concerns the target Excitatory amino acid transporter 3 (Homo sapiens) (UniProt P43005). Kind of assay: Inhibition of EAAT3-mediated D-aspartate transport at 100 uM.
Assay [6] deals with Excitatory amino acid transporter 2 (Homo sapiens) (UniProt P43004). Kind of assay: Inhibition of EAAT2-mediated D-aspartate transport at 100 uM. Put shortly:
as §1

The species entered for assay [7] is Rattus norvegicus. Kind of assay: Inhibition of VGLUT in rat synaptic vesicles assessed as glutamate uptake at 500 uM relative to control. The arrangement: scale not given: the % may be the effect or the level left.

Chain of Excitatory amino acid transporter 1 (Homo sapiens) (P43003 whole entry, the tested form may be a part): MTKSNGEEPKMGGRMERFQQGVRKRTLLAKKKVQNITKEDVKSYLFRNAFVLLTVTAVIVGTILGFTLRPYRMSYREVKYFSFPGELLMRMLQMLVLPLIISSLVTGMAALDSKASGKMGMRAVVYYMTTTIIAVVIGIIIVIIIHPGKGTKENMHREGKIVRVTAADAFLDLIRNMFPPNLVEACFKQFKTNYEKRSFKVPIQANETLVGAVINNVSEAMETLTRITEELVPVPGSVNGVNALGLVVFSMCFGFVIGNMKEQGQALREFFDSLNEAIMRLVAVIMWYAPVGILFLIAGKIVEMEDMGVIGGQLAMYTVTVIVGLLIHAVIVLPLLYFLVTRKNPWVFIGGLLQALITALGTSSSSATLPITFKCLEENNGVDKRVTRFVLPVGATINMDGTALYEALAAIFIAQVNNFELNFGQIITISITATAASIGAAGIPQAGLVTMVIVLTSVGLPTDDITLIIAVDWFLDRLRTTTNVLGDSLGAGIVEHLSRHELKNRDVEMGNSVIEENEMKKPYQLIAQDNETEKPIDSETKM
Chain of Excitatory amino acid transporter 2 (Homo sapiens) (P43004 whole entry, the tested form may be a part): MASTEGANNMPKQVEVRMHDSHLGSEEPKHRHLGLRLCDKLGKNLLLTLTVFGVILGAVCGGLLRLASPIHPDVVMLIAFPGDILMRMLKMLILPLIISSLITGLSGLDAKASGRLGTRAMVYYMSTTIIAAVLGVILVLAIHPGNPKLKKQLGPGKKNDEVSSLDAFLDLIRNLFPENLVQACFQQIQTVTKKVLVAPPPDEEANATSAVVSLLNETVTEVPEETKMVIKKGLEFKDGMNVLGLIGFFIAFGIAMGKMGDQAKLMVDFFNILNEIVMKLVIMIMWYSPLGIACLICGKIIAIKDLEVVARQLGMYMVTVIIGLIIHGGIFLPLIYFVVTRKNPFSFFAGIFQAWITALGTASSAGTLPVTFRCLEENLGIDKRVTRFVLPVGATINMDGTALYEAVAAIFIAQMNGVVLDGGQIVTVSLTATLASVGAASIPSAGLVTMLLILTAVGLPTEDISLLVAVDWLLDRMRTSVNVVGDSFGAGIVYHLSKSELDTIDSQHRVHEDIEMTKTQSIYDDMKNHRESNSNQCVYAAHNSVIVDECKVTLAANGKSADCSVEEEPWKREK
Chain of Excitatory amino acid transporter 3 (Homo sapiens) (P43005 whole entry, looked up, the tested form may be a part): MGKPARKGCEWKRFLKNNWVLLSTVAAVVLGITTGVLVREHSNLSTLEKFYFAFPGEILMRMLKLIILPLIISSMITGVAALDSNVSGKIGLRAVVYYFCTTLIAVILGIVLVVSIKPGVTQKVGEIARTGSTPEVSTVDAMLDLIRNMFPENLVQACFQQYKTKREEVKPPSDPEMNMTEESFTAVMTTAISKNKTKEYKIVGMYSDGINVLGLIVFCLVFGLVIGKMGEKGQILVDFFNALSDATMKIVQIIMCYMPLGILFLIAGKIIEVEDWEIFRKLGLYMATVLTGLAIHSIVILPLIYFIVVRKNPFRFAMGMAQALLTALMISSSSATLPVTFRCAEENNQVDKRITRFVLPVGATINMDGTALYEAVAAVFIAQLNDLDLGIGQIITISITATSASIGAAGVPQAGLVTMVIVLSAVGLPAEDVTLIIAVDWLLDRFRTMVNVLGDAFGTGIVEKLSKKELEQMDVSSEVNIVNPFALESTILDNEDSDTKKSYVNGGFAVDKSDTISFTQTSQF

With `CN(C)c1ccc(/C=C/C2NC(=O)NC2=O)cc1` (stereo not given), the figures for the Activity (in assay [1]; in the assay filed under Rattus norvegicus [2]) were 90% and 63%, respectively.
On to `O=Cc1ccc(C2NC(=O)NC2=O)s1` (racemic), for which the values for the Activity (in assay [1]; in the assay listed under Rattus norvegicus [2]) were 49% and 5%, respectively. Also, the inhibition in assay [3], in assay [5] and in assay [6] was less than 12% each time. Moreover, in assay [4], the IC50 was determined as 355 µM.
For `O=C1NC(=O)C(c2ccc(-c3ccc(C(=O)O)cc3)cc2)N1` (stereo not given), the figures for the Activity (in assay [1]; in the assay filed under Rattus norvegicus [2]) were 104% and 37%, respectively.
Taken in the same sequence, the figures for `O=C1NC(=O)C(c2c[nH]cn2)N1` (stereo not given) were 82% and 103%.
`O=C1NC(=O)C(c2cccc3ccccc23)N1` (stereo not given): the Activity was 83% in assay [1] and 91% in the assay listed under Rattus norvegicus [2].
Taken in the same sequence, the figures for `O=C1NC(=O)C(c2csc3ccccc23)N1` (stereo not given) were 118% and 79%.
The corresponding values for `O=C1NC(=O)C(c2ccc(-c3cccs3)s2)N1` (stereo not given) are 85% and 87%.
As for `O=C1NC(=O)C(c2ccc(C3NC(=O)NC3=O)cc2)N1` (stereo not given), the Activity in assay [1] came to 85%; in the assay listed under Rattus norvegicus [2] it was 78%.
Taken in the same sequence, the figures for `O=C1NC(=O)C(c2cccnc2)N1` (stereo not given) were 95% and 111%.
Taken in the same sequence, the figures for `N[C@@H](CS)C(=O)O` were 22% and 90%.
Taken in the same sequence, the figures for `O=C1NC(=O)C(c2c3ccccc3cc3ccccc23)N1` (stereo not given) were 81% and 81%.
Consider `O=C1NC(c2cccc3ccccc23)C(=O)N1CCCN1C(=O)NC(c2cccc3ccccc23)C1=O` (stereo not given), for which the Activity in assay [1] was 80%; in the assay filed under Rattus norvegicus [2], 97%.
The corresponding values for `Cc1ccc(C2NC(=O)NC2=O)s1` (stereo not given) are 66% and 76%.
On to `O=C1NC(=O)C(c2ccc(C3NC(=O)NC3=O)s2)N1` (stereo not given), for which the Activity in assay [1] was determined as 51%; in the assay filed under Rattus norvegicus [2], 6%. In addition, the inhibition in assay [3], in assay [5] and in assay [6] was less than 12% throughout. The half-maximal inhibitory concentration (IC50) in assay [4] came to 511 µM.
Take `COC(=O)c1ccc(-c2ccc(C3NC(=O)NC3=O)cc2)cc1` (stereo not given): the figures for the Activity (in assay [1]; in the assay filed under Rattus norvegicus [2]) were 93% and 95%, respectively.
Taken in the same sequence, the figures for `CN(C)c1ccc(C2NC(=O)NC2=O)cc1` (stereo not given) were 87% and 23%.
The corresponding values for `O=C1NC(c2cccc3ccccc23)C(=O)N1CCCCN1C(=O)NC(c2cccc3ccccc23)C1=O` (stereo not given) are 92% and 74%.
Taken in the same sequence, the figures for `Cc1cc(C2NC(=O)NC2=O)sc1C` (stereo not given) were 87% and 93%.
In the case of `O=C1NC(=O)C(c2ccccc2S(=O)(=O)O)N1` (stereo not given), the Activity in assay [1] was found to be 100%; in the assay listed under Rattus norvegicus [2], 121%.
The corresponding values for `O=C1NC(=O)C(c2ccc(Br)s2)N1` (stereo not given) are 65% and 75%.
As to `O=C1NC(=O)C(Cc2ccccc2)N1` (stereo not given), the Activity turned out to be 53% in assay [1] and 80% in the assay listed under Rattus norvegicus [2].
Consider `Nc1c(/N=N/c2ccc(-c3ccc(/N=N/c4cc(S(=O)(=O)O)c5ccccc5c4N)cc3)cc2)cc(S(=O)(=O)O)c2ccccc12`, for which the Activity worked out at 82% in assay [1], 0% in the assay listed under Rattus norvegicus [2] and 31% in the assay filed under Rattus norvegicus [7].
Consider `O=C1NC(=O)C(c2ccc(S(=O)(=O)O)cc2S(=O)(=O)O)N1` (racemic), for which the Activity turned out to be 100% in assay [1] and 11% in the assay listed under Rattus norvegicus [2].
